Calls of active or inactive are those of the source. No cut-off for these calls is given here.
Key:
3T3-L1 [1] = test: Induction of mouse 3T3L1 cell differentiation assessed as increase in accumulation of intracellular lipid droplet at 25 uM by Oil red O staining; assay type: functional, cell-based
Summary of the method: (§1)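 Following 8-day differentiation with compound applied from induction (insulin/dexamethasone/IBMX, then insulin maintenance), intracellular lipid droplets visualized by Oil Red O staining and photographed.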

3T3-L1 [2] = test: Induction of aP2 gene expression in mouse 3T3L1 cells assessed as increase in aP2 protein level at 6.25 uM by Western blot analysis; assay type: functional, cell-based
Summary of the method: (§2)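 3T3-L1 cells grown in DMEM/10% NCS at 37 °C, 5% CO2. Two days post-confluence, differentiation induced with 2 μg/mL insulin, 1 μM dexamethasone and 0.125 mM IBMX in 10% FBS/DMEM, then kept in 10% FBS/DMEM plus 2 μg/mL insulin. Compound added at induction and left 8 days. Cells then harvested for target protein (RIPA lysate, immunoblot) or mRNA (TRIzol RNA, RT-qPCR).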

3T3-L1 [3] = test: Induction of GLUT4 gene expression in mouse 3T3L1 cells assessed as increase in GLUT4 protein level at 6.25 uM by Western blot analysis; assay type: functional, cell-based; summary of the method: as §2
3T3-L1 [4] = test: Induction of GLUT4 gene expression in mouse 3T3L1 cells assessed as increase in GLUT4 protein level at 12.5 uM by Western blot analysis; assay type: functional, cell-based; summary of the method: as §2
3T3-L1 [5] = test: Induction of GLUT4 gene expression in mouse 3T3L1 cells assessed as increase in mRNA level at 10 uM by qRT-PCR analysis; assay type: functional, cell-based; summary of the method: as §2
3T3-L1 [6] = test: Induction of aP2 gene expression in mouse 3T3L1 cells assessed as increase in aP2 protein level at 12.5 uM by Western blot analysis; assay type: functional, cell-based; summary of the method: as §2
3T3-L1 [7] = test: Induction of aP2 gene expression in mouse 3T3L1 cells assessed as increase in mRNA level at 10 uM by qRT-PCR analysis; assay type: functional, cell-based; summary of the method: as §2
3T3-L1 [8] = test: Induction of adipogenesis in mouse 3T3L1 cells assessed as increase in triglyceride level at 50 uM after 8 days relative to control; assay type: functional
Summary of the method: (§3)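 Differentiation protocol: confluent 3T3-L1 cells held 2 days, then induced with insulin (2 μg/mL), dexamethasone (1 μM) and IBMX (0.125 mM) in 10% FBS/DMEM, then maintained with insulin. Compound present from induction for 8 days. Cellular triglyceride quantified with an enzymatic kit and compared with untreated control.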

3T3-L1 [9] = test: Induction of adipogenesis in mouse 3T3L1 cells assessed as increase in triglyceride level at 12.5 uM after 8 days relative to control; assay type: functional; summary of the method: as §3
3T3-L1 [10] = test: Induction of adipogenesis in mouse 3T3L1 cells assessed as increase in triglyceride level at 25 uM after 8 days relative to control; assay type: functional; summary of the method: as §3
3T3-L1 [11] = test: Induction of mouse 3T3L1 cell differentiation assessed as increase in accumulation of intracellular lipid droplet at 1 uM by Oil red O staining; assay type: functional, cell-based; summary of the method: as §1
3T3-L1 [12] = test: Induction of adipogenesis in mouse 3T3L1 cells assessed as increase in triglyceride level at 1 uM after 8 days relative to control; assay type: functional; summary of the method: as §3

## C=C(C)C(O)CC/C(C)=C/CC/C(C)=C/C[C@@]12Oc3cc(O)cc(O)c3C(=O)[C@]1(O)Oc1cc(O)ccc12 (stereo partly specified)
3T3-L1 [1]
  Activity: inactive

## C=C(C)[C@@H]1Cc2c(cc(O)c3c2O[C@]2(CC=C(C)C)c4ccc(O)cc4O[C@]2(O)C3=O)O1
3T3-L1 [1]
  Activity: inactive

## C=C(C)[C@H]1Cc2c(cc(O)c3c2O[C@]2(CC=C(C)C)c4ccc(O)cc4O[C@]2(O)C3=O)O1
3T3-L1 [1]
  Activity: inactive

## CC(C)=CCC/C(C)=C/CC/C(C)=C/C[C@@]12Oc3cc(O)cc(O)c3C(=O)[C@]1(O)Oc1cc(O)ccc12
3T3-L1 [1]
  Activity: inactive

## CC(C)=CC[C@]12Oc3cc4c(c(O)c3C(=O)[C@@]1(O)Oc1cc(O)ccc12)C[C@@H](C(C)(C)O)O4
3T3-L1 [1]
  Activity: inactive

## CC(C)=CC[C@]12Oc3cc4c(c(O)c3C(=O)[C@@]1(O)Oc1cc(O)ccc12)C[C@@H](O)C(C)(C)O4
3T3-L1 [1]
  Activity: inactive

## CC(C)=CC[C@]12Oc3cc4c(c(O)c3C(=O)[C@@]1(O)Oc1cc(O)ccc12)C[C@H](C(C)(C)O)O4
3T3-L1 [1]
  Activity: inactive

## CC(C)=CC[C@]12Oc3cc4c(c(O)c3C(=O)[C@@]1(O)Oc1cc(O)ccc12)C[C@H](O)C(C)(C)O4
3T3-L1 [1]
  Activity: inactive

## CC(C)=CCc1c(O)cc2oc(-c3ccc(O)cc3O)c(CC=C(C)C)c(=O)c2c1O
3T3-L1 [1]
  Activity: inactive

## CC(C)=CCc1c(-c2ccc(O)cc2O)oc2c3c(cc(O)c2c1=O)O[C@H](C)C3(C)C [NIGRASIN H]
3T3-L1 [2]
  Activity: Active
3T3-L1 [3]
  Activity: Active
3T3-L1 [4]
  Activity: Active
3T3-L1 [5]
  Activity: Active
3T3-L1 [6]
  Activity: Active
3T3-L1 [7]
  Activity: Active
3T3-L1 [1]
  Activity: Active
3T3-L1 [8]
  Activity: 203.39%
3T3-L1 [9]
  Activity: 102.16%
3T3-L1 [10]
  Activity: 143.94%

## C=CC(C)(C)c1c(O)cc(O)c2c(=O)c(CC=C(C)C)c(-c3ccc(O)cc3O)oc12 [NIGRASIN I]
3T3-L1 [2]
  Activity: Active
3T3-L1 [3]
  Activity: Active
3T3-L1 [4]
  Activity: Active
3T3-L1 [5]
  Activity: Active
3T3-L1 [6]
  Activity: Active
3T3-L1 [7]
  Activity: Active
3T3-L1 [1]
  Activity: Active
3T3-L1 [8]
  Activity: 250.63%
3T3-L1 [9]
  Activity: 179.84%
3T3-L1 [10]
  Activity: 317.18%

## CN(CCOc1ccc(CC2SC(=O)NC2=O)cc1)c1ccccn1 (stereo unspecified) [ROSIGLITAZONE]
3T3-L1 [11]
  Activity: Active
3T3-L1 [12]
  Activity: 450.32%

Reference: ChEMBL document CHEMBL1773046, “Isoprenylated flavonoids and adipogenesis-promoting constituents from Morus nigra” (2011)
